Source: article PMC3447998 (Biochemistry, 2012)
“Also recorded” adds a separate entry of the source.

Key:
[1] = test system: endogenous NRMT (293LT cells); experiment: Co-precipitation of endogenous NRMT with FLAG-tagged substrate proteins; type: binding; settings: C-terminally FLAG-tagged protein expressed in 293LT cells
In short: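 C-terminally FLAG-tagged RCC1 or VRK2 expressed in 293LT cells, immunoprecipitated with anti-FLAG, and run on 10% polyacrylamide gel with Coomassie staining. On-bead material washed 3× with 100 mM ammonium bicarbonate (pH 8.0), then reduced, carbamidomethylated and digested with endoproteinase Glu-C (enzyme:protein 1:20). Peptides acidified to pH 3.5 and analysed by nano-LC-MS on C18 capillary columns.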

[2] = test system: N-terminus of protein expressed in 293LT cells; type: cell-based; settings: MS
In short: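 FLAG-tagged constructs were transfected into 293LT cells by calcium phosphate and immunoprecipitated on anti-FLAG beads. Bead-bound protein was reduced, carbamidomethylated and Glu-C digested (1:20). Peptides went to nanoflow reverse-phase HPLC-microESI with a high-resolution MS scan, then 5–10 data-dependent CAD/ETD MS2 scans. Spectra were interpreted manually. Each form's summed extracted-ion-chromatogram area over all charge states was divided by the peptide's total area.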

[3] = test system: N-terminal methylation in mouse spleen; settings: mouse spleen lysate/extract, MS
In short: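 Proteins from mouse spleen extract were immunoprecipitated with anti-me3-SPK antibody. On-bead samples were washed in 100 mM ammonium bicarbonate pH 8.0, reduced, carbamidomethylated and digested with Glu-C (1:20). Peptides were analysed by nanoflow reverse-phase HPLC with CAD/ETD tandem MS. N-terminal modifications were assigned by manual interpretation of the spectra.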

FLAG-tagged NRMT = experiment: Co-precipitation of endogenous proteins with FLAG-tagged NRMT; type: binding; settings: FLAG-tagged NRMT expressed in 293LT cells; Coomassie-stained gel
In short: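 NRMT carrying a C-terminal FLAG tag was expressed in 293LT cells. Endogenous partner proteins were co-immunoprecipitated with it. Immunoprecipitates were resolved on a 10% polyacrylamide gel and stained with Coomassie blue.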

N-terminus of protein = settings: yeast and mammals; ref [24],[25]; cited from earlier work

Molecule | capture / co-precipitation of endogenous NRMT (in words) [1] | N-terminal acetylation reported (in words) (N-terminus of protein) | other results
MLC9: Myosin Light Chain isoform (protein, 100% N-terminally acetylated (by MS); left off: FLAG, C-terminal, kept) MSSKRAKAKTTKKRPQRATSNVFAMFDQSQIQEFKEAFNMIDQNRDGFIDKEDLHDMLASLGKNPTDEYLEGMMSEAPGPINFTMFLTMFGEKLNGTDPEDVIRNAFACFDEEASGFIHEDHLRELLTTMGDRFTDEEVDEMYREAPIDKKGNFNYVEFTRILKHGAKDKDD | cannot IP endogenous NRMT | – | N-terminal modification (in words) ([2]; 293LT cells, immunoprecipitated protein): not N-terminally methylated; N-terminal acetylation ([2]; over-expressed in 293LT cells): 100%; N-terminal methylation in vivo (in words) [3]: methylated at the N-terminus in vivo; also recorded: N-terminally methylated
RCC1-FLAG: FLAG-tagged RCC1, possesses a S-P-K motif (protein, left off: FLAG, C-terminal, kept) SPKRIAKRRSPPADAIPKSKKVKVSHRSHSTEPGLVLTLGQGDVGQLGLGENVMERKKPALVSIPEDVVQAEAGGMHTVCLSKSGQVYSFGCNDEGALGRDTSVEGSEMVPGKVELQEKVVQVSAGDSHTAALTDDGRVFLWGSFRDNNGVIGLLEPMKKSMVPVQVQLDVPVVKVASGNDHLVMLTADGDLYTLGCGEQGQLGRVPELFANRGGRQGLERLLVPKCVMLKSRGSRGHVRFQDAFCGAYFTFAISHEGHVYGFGLSNYHQLGTPGTESCFIPQNLTSFKNSTKSWVGFSGGQHHTVCMDSEGKAYSLGRAEYGRLGLGEGAEEKSIPTLISRLPAVSSVACGASVGYAVTKDGRVFAWGMGTNYQLGTGQDEDAWSPVEMMGKQLENRVVLSVSSGGQHTVLLVKDKEQS | efficiently captured endogenous NRMT | – | capture / co-precipitation of endogenous NRMT (in words) ([1]; listed as RCC1): NRMT is co-precipitated
Mina53: possesses a potential N-terminal methylation motif, MPKKAKPT (protein) MPKKAKPTGSGKEEGPAPCKQMKLEAAGGPSALNFDSPSSLFESLISPIKTETFFKEFWEQKPLLIQRDDPALATYYGSLFKLTDLKSLCSRGMYYGRDVNVCRCVNGKKKVLNKDGKAHFLQLRKDFDQKRATIQFHQPQRFKDELWRIQEKLECYFGSLVGSNVYITPAGSQGLPPHYDDVEVFILQLEGEKHWRLYHPTVPLAREYSVEAEERIGRPVHEFMLKPGDLLYFPRGTIHQADTPAGLAHSTHVTISTYQNNSWGDFLLDTISGLVFDTAKEDVELRTGIPRQLLLQVESTTVATRRLSGFLRTLADRLEGTKELLSSDMKKDFIMHRLPPYSAGDGAELSTPGGKLPRLDSVVRLQFKDHIVLTVLPDQDQSDEAQEKMVYIYHSLKNSRETHMMGNEEETEFHGLRFPLSHLDALKQIWNSPAISVKDLKLTTDEEKESLVLSLWTECLIQVV | unable to capture endogenous NRMT | – | co-precipitation with FLAG-tagged NRMT (in words) (FLAG-tagged NRMT): co-precipitates; also recorded: co-precipitated with FLAG-tagged NRMT; cleavage of the initial Met residue ([2]; both samples, data not shown): 100%
TSNAX protein: protein with SNK-N-terminus (protein, UniProt Q99598 1-290, looked up) Translin-associated protein X: MSNKEGSGGFRKRKHDNFPHNQRREGKDVNSSSPVMLAFKSFQQELDARHDKYERLVKLSRDITVESKRTIFLLHRITSAPDMEDILTESEIKLDGVRQKIFQVAQELSGEDMHQFHRAITTGLQEYVEAVSFQHFIKTRSLISMDEINKQLIFTTEDNGKENKTPSSDAQDKQFGTWRLRVTPVDYLLGVADLTGELMRMCINSVGNGDIDTPFEVSQFLRQVYDGFSFIGNTGPYEVSKKLYTLKQSLAKVENACYALKVRGSEIPKHMLADVFSVKTEMIDQEEGIS | – | reported to be N-terminally acetylated | –
PTPCAAX2: protein tyrosine phosphatase PTPCAAX2 (protein, UniProt Q12974 1-164, looked up) Protein tyrosine phosphatase …: MNRPAPVEISYENMRFLITHNPTNATLNKFTEELKKYGVTTLVRVCDATYDKAPVEKEGIHVLDWPFDDGAPPPNQIVDDWLNLLKTKFREEPGCCVAVHCVAGLGRAPVLVALALIECGMKYEDAVQFIRQKRRGAFNSKQLLYLEKYRPKMRLRFRDTNGHC | – | reported to be N-terminally acetylated | –
ENSA protein: protein with SQK-N-terminus (protein, UniProt O43768 2-121, looked up) Alpha-endosulfine: SQKQEEENPAEETGEEKQDTQEKEGILPERAEEAKLKAKYPSLGQKPGGSDFLMKRLQKGQKYFDSGDYNMAKAKMKNKQLPSAGPDKNLVTGDHIPTPQDLPQRKSSLVTSKLAGGQVE | – | reported to be N-terminally acetylated | –
